# Laboratory results taken from ChEMBL document CHEMBL1146866, “Structural determinants for the membrane interaction of novel bioactive undecapeptides derived from gaegurin 5” (J Med Chem, 2006).
# Where a SMILES comes first, the peptide text is derived from it.
# Assays:
# [1] = tested on: A498; assay: Antitumor activity against human A498 cell line
# [2] = tested on: NCI-H630; assay: Antitumor activity against human NCI-H630 cell line; format: functional, cell-based
# [3] = tested on: SK-OV-3; assay: Antitumor activity against human SKOV3 cell line; format: functional, cell-based
# [4] = tested on: RBCs; assay: Hemolytic activity against human red blood cells at 100 ug/ml; format: functional, Erythrocyte
# Procedure, shortened: (§1)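 Human erythrocytes exposed to peptide. Hemolysis expressed as % relative to lysis by 0.2% Triton X-100.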
# [5] = tested on: MKN-45; assay: Antitumor activity against human MKN45 cell line; format: functional, cell-based
# [6] = tested on: PC-3; assay: Antitumor activity against human PC3 cell line; format: functional, cell-based
# [7] = tested on: A549; assay: Antitumor activity against human A549 cell line
# [8] = tested on: MCF7; assay: Antitumor activity against human MCF7 cell line; format: functional, cell-based
# [9] = tested on: SK-MEL-2; assay: Antitumor activity against human SK-MEL-2 cell line; format: functional, cell-based
# [10] = tested on: HCT-116; assay: Antitumor activity against human HCT116 cell line; format: functional, cell-based
# [11] = tested on: RBCs; assay: Hemolytic activity against human red blood cells at 300 ug/ml; format: functional, Erythrocyte; procedure, shortened: as §1
# [12] = tested on: RBCs; assay: Hemolytic activity against human red blood cells at 200 ug/ml; format: functional, Erythrocyte; procedure, shortened: as §1
# [13] = tested on: RBCs; assay: Hemolytic activity against human red blood cells at 400 ug/ml; format: functional, Erythrocyte; procedure, shortened: as §1
# [14] = tested on: MCF10; assay: Antitumor activity against human MCF10a cell line
IC50 [1] [µM],IC50 [2] [µM],IC90 [2] [µM],IC50 [3] [µM],IC90 [3] [µM],IC50 [5] [µM],IC90 [5] [µM],IC50 [6] [µM],IC90 [6] [µM],IC50 [7] [µM],IC90 [7] [µM],IC50 [8] [µM],IC90 [9] [µM],IC50 [10] [µM],IC90 [10] [µM],IC90 ([8]; read-out: IC90) [µM],Compound,Activity [4] [%],Activity [11] [%],Activity [12] [%],Activity [13] [%],other results
54.1,16.4,25.1,15,23.4,13.7,24,17.1,22.9,57.1,89.1,72,18.2,44.4,89.1,,CC[C@H](C)[C@H](NC(=O)[C@H](C)NC(=O)[C@H](CS)NC(=O)[C@H](CCCCN)NC(=O)[C@@H](NC(=O)[C@H](CO)NC(=O)[C@@H]1CCCN1C(=O)[C@H](CC(C)C)NC(=O)[C@@H](NC(=O)[C@H](CCCCN)NC(=O)[C@H](CO)NC(=O)[C@H](C)NC(=O)[C@@H](NC(=O)[C@H](CCCCN)NC(=O)[C@H](Cc1ccccc1)NC(=O)[C@H](CC(C)C)NC(=O)[C@H](C)NC(=O)CNC(=O)[C@H](CC(C)C)NC(=O)[C@@H](N)Cc1ccccc1)C(C)C)C(C)C)C(C)C)C(=O)N[C@H](C(=O)N[C@@H](CCCCN)C(=O)N[C@@H](CCCCN)C(=O)N[C@@H](CS)C(=O)O)[C@@H](C)O (H-FLGALFKVASKVLPSVKCAITKKC-OH),6.8,,,,IC90 [8]: 93.3 µM; IC50 [9]: 18.6 µM
,,0.372,0.005,0.071,,0.204,,0.832,,0.041,,0.037,,0.008,0.015,CC(=O)O[C@H]1C(=O)[C@@]2(C)[C@H]([C@H](OC(=O)c3ccccc3)[C@]3(O)C[C@H](OC(=O)[C@H](O)[C@@H](NC(=O)c4ccccc4)c4ccccc4)C(C)=C1C3(C)C)[C@]1(OC(C)=O)CO[C@@H]1C[C@@H]2O [PACLITAXEL],,,,,IC90 [1]: 0.229 µM

# More lines, now with the values behind:
Compound,IC50 [1] [µM],IC50 [2] [µM],IC90 [2] [µM],IC50 [3] [µM],IC90 [3] [µM],IC50 [5] [µM],IC90 [5] [µM],IC50 [6] [µM],IC90 [6] [µM],IC50 [7] [µM],IC90 [7] [µM],IC50 [8] [µM],IC90 [9] [µM],IC50 [10] [µM],IC90 [10] [µM],IC90 ([8]; read-out: IC90) [µM],Activity [4] [%],Activity [11] [%],Activity [12] [%],Activity [13] [%],other results
H-FLGALFKWASK-OH,169,102,117,119,166,113,151,137,195,330,,157,,114,170,229,6.21,6.36,6.36,6.67,IC50 [14]: 343 µM
H-FLGALFKVASK-OH,,,,,,,,,,,,,,,,,6.06,6.06,6.06,6.21,
H-FLGWLFKVASK-OH,56.5,58.6,81.3,71.1,89.1,63.8,85.1,95.5,112,82,102,59.6,46.8,23.5,56.2,110,6.52,7.12,6.82,9.24,IC90 [1]: 83.2 µM; IC50 [9]: 23.5 µM; IC50 [14]: 240 µM
H-FLGALFKVASKVL-OH,,,,,,,,,,,,,,,,,25.8,,,,
